Laboratory results from ChEMBL document CHEMBL4118063, “Design, synthesis and evaluation of aromatic heterocyclic derivatives as potent antifungal agents” (Eur J Med Chem, 2017).
In brackets after ≈: the same amount, converted by molar mass.

Test system: Candida tropicalis
Test: Antifungal activity against Candida tropicalis cgmcc 2.3739 by broth microdilution method
Type: functional
Conditions: not given
Outline: (§1)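 Serial twofold-style dilution in growth medium per NCCLS broth microdilution guidelines. Compounds dissolved in DMSO before dilution. Fluconazole and itraconazole served as positive controls. MIC was read as the lowest concentration that prevents visible fungal growth.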

| Structure (SMILES) | MIC [µg/mL] |
| --- | --- |
| Cc1cc(C(=O)N[C@@H](Cn2ccnc2)C(=O)OCC(C)C)nn1-c1ccccc1 | 4 (≈ 10.1 µM) |
| CC(C)COC(=O)[C@H](Cn1ccnc1)NC(=O)c1cc(-c2ccccc2)on1 | 0.0312 (≈ 0.0817 µM) |
| Cc1ccc(-c2cc(C(=O)N[C@@H](Cn3ccnc3)C(=O)OC(C)C)no2)cc1 | 0.0312 (≈ 0.0817 µM) |
| CC(C)COC(=O)[C@H](Cn1ccnc1)NC(=O)c1cc(-c2ccccc2F)on1 | 0.0312 (≈ 0.078 µM) |

Test system: Candida albicans
Test: Antifungal activity against fluconazole-resistant Candida albicans strain 103 by broth microdilution method
Type: functional
Conditions: not given
Outline: (§2)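 Broth serial dilution in 96-well plates per NCCLS guidelines; compounds dissolved in DMSO and serially diluted into growth medium; MIC taken as lowest concentration inhibiting visible fungal growth. Fluconazole-resistant clinical C. albicans isolates 100 and 103; fluconazole and itraconazole as positive controls.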

| Structure (SMILES) | MIC [µg/mL] |
| --- | --- |
| CC(C)COC(=O)[C@H](Cn1ccnc1)NC(=O)c1cc(-c2ccccc2F)on1 | 0.5 (≈ 1.25 µM) |

Test system: Candida albicans
Test: Antifungal activity against Candida albicans ATCC SC5314 by broth microdilution method
Type: functional
Conditions: not given
Outline: as §1

| Structure (SMILES) | MIC [µg/mL] |
| --- | --- |
| Cc1cc(C(=O)N[C@@H](Cn2ccnc2)C(=O)OCC(C)C)nn1-c1ccccc1 | > 16 |
| CC(C)COC(=O)[C@H](Cn1ccnc1)NC(=O)c1cc(-c2ccccc2)on1 | 0.0625 (≈ 0.163 µM) |
| Cc1ccc(-c2cc(C(=O)N[C@@H](Cn3ccnc3)C(=O)OC(C)C)no2)cc1 | 0.25 (≈ 0.654 µM) |
| CC(C)COC(=O)[C@H](Cn1ccnc1)NC(=O)c1cc(-c2ccccc2F)on1 | 0.0312 (≈ 0.078 µM) |

Test system: Cryptococcus neoformans
Test: Antifungal activity against Cryptococcus neoformans cgmcc 2.3161 by broth microdilution method
Type: functional
Conditions: not given
Outline: as §1

| Structure (SMILES) | MIC [µg/mL] |
| --- | --- |
| Cc1cc(C(=O)N[C@@H](Cn2ccnc2)C(=O)OCC(C)C)nn1-c1ccccc1 | > 16 |
| CC(C)COC(=O)[C@H](Cn1ccnc1)NC(=O)c1cc(-c2ccccc2)on1 | 0.25 (≈ 0.654 µM) |
| Cc1ccc(-c2cc(C(=O)N[C@@H](Cn3ccnc3)C(=O)OC(C)C)no2)cc1 | 2 (≈ 5.23 µM) |
| CC(C)COC(=O)[C@H](Cn1ccnc1)NC(=O)c1cc(-c2ccccc2F)on1 | 0.25 (≈ 0.624 µM) |

Test system: Aspergillus fumigatus
Test: Antifungal activity against Aspergillus fumigatus GIM 3.524 by broth microdilution method
Type: functional
Conditions: not given
Outline: as §1

| Structure (SMILES) | MIC [µg/mL] |
| --- | --- |
| Cc1cc(C(=O)N[C@@H](Cn2ccnc2)C(=O)OCC(C)C)nn1-c1ccccc1 | > 16 |
| CC(C)COC(=O)[C@H](Cn1ccnc1)NC(=O)c1cc(-c2ccccc2)on1 | 4 (≈ 10.5 µM) |
| Cc1ccc(-c2cc(C(=O)N[C@@H](Cn3ccnc3)C(=O)OC(C)C)no2)cc1 | 8 (≈ 20.9 µM) |
| CC(C)COC(=O)[C@H](Cn1ccnc1)NC(=O)c1cc(-c2ccccc2F)on1 | 4 (≈ 9.99 µM) |

Test system: not listed separately
Test: Metabolic stability in human plasma assessed as parent compound remaining at 60 mins
Type: ADME, cell-free
Conditions: read-out: Stability

| Structure (SMILES) | remaining at 1 h [%] |
| --- | --- |
| CC(C)COC(=O)[C@H](Cn1ccnc1)NC(=O)c1cc(-c2ccccc2F)on1 | 74.6 |

Test system: Candida albicans
Test: Antifungal activity against Candida albicans CPCC 400523 by broth microdilution method
Type: functional
Conditions: not given
Outline: as §1

| Structure (SMILES) | MIC [µg/mL] |
| --- | --- |
| Cc1cc(C(=O)N[C@@H](Cn2ccnc2)C(=O)OCC(C)C)nn1-c1ccccc1 | > 16 |
| CC(C)COC(=O)[C@H](Cn1ccnc1)NC(=O)c1cc(-c2ccccc2)on1 | 1 (≈ 2.61 µM) |
| Cc1ccc(-c2cc(C(=O)N[C@@H](Cn3ccnc3)C(=O)OC(C)C)no2)cc1 | 0.5 (≈ 1.31 µM) |
| CC(C)COC(=O)[C@H](Cn1ccnc1)NC(=O)c1cc(-c2ccccc2F)on1 | 0.125 (≈ 0.312 µM) |

Test system: not listed separately
Test: Metabolic stability in human plasma assessed as parent compound remaining at 120 mins
Type: ADME, cell-free
Conditions: read-out: Stability

| Structure (SMILES) | remaining at 2 h [%] |
| --- | --- |
| CC(C)COC(=O)[C@H](Cn1ccnc1)NC(=O)c1cc(-c2ccccc2F)on1 | 61.4 |

Test system: Candida albicans
Test: Antifungal activity against fluconazole-resistant Candida albicans strain 100 by broth microdilution method
Type: functional
Conditions: not given
Outline: as §2

| Structure (SMILES) | MIC [µg/mL] |
| --- | --- |
| CC(C)COC(=O)[C@H](Cn1ccnc1)NC(=O)c1cc(-c2ccccc2F)on1 | 0.125 (≈ 0.312 µM) |
